Measurements from ChEMBL document CHEMBL3992529, “Total Syntheses and Biological Activities of Vinylamycin Analogues” (J Med Chem, 2017).
Activity calls are given as the source filed them. The rule behind the calls is not given here.

Assays:
MCF7 [1] = assay: Cytotoxicity against human MCF7 cells incubated for 72 hrs under normoxic condition by MTT assay; assay type: functional, cell-based; details: MCF7, 72 h
Procedure, shortened: (§1)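 MCF-7 cells seeded at 2 × 10^4 cells/100 µL in duplicate and preincubated 24 h. Serial dilutions added, then 72 h at 20% O2 (normoxia) or 1% O2 (hypoxia, modular chamber). Viability by MTT under normoxia. Values are mean ± SD of three independent experiments.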

MCF7 [2] = assay: Cytotoxicity against human MCF7 cells incubated for 72 hrs under hypoxic condition by MTT assay; assay type: functional, cell-based; details: MCF7, 72 h; procedure, shortened: as §1
MCF7 [3] = assay: Selectivity index, ratio of IC50 for human MCF7 cells under hypoxic condition to IC50 for human MCF7 cells under normoxic condition; assay type: functional
Procedure, shortened: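 Index computed as IC50(hypoxia)/IC50(normoxia) in MCF-7 cells, each from a 72 h MTT assay at 1% or 20% O2.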

[4] = Stability of the compound at -20 degreeC incubated for one month; assay type: physicochemical; details: 730.5 h
K562 [5] = assay: Cytotoxicity against human K562 cells measured after 72 hrs by MTT assay; assay type: functional, cell-based; details: K562, 72 h
[6] = Toxicity in wild-type zebrafish AB assessed as mortality at 20 ug/ml; design: species or system Danio rerio; details: in vivo
Procedure, shortened: (§2)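 Wild-type AB zebrafish were randomly allocated to wells, 30 fish per well, and exposed to the test agent at a range of concentrations.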

[7] = Toxicity in wild-type zebrafish AB assessed as mortality at 100 ug/ml; design: species or system Danio rerio; details: AB wild-type, in vivo; procedure, shortened: as §2
[8] = Toxicity in wild-type zebrafish AB assessed as mortality at 50 ug/ml; design: species or system Danio rerio; details: in vivo; procedure, shortened: as §2
[9] = Toxicity in wild-type zebrafish AB assessed as mortality at 0.8 ug/ml; design: species or system Danio rerio; details: in vivo; procedure, shortened: as §2
[10] = Toxicity in wild-type zebrafish AB assessed as mortality at 4 ug/ml; design: species or system Danio rerio; details: in vivo; procedure, shortened: as §2
K562 [11] = assay: Cytotoxicity against CM-Dil-labeled human K562 cells xenografted in wild-type zebrafish AB assessed as cell growth inhibition at 50 ug/ml measured after 2 days by fluorescence microscopic method relative to control; assay type: functional
Procedure, shortened: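 Wild-type AB zebrafish at 2 dpf yolk-injected with about 200 CM-DiI-labelled K562 cells, held at 35 °C to 3 dpf. Single waterborne dose in 0.1% DMSO aqueous solution, 30 fish per well. Then 2 days at 35 °C. 10 fish imaged by fluorescence microscopy and tumour-cell fluorescence intensity compared with vehicle control.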

K562 [12] = assay: Potency index, ratio of vinylamycin IC50 to compound IC50 for human K562 cells; assay type: functional
K562 [13] = assay: Induction of apoptosis in human K562 cells at 5 to 15 uM measured after 24 to 48 hrs by Annexin V-FITC/propidium iodide staining based flow cytometry; assay type: functional, cell-based
Procedure, shortened: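 K562 cells seeded at 1 × 10^5 per well and treated 24 h and 48 h. Cells washed in PBS, resuspended in binding buffer, stained in the dark with annexin V-FITC and PI for 15 min, then analysed by flow cytometry within 1 h. Values are mean ± SD of three independent experiments.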

Staphylococcus aureus = assay: Antibacterial activity against Staphylococcus aureus measured after 24 hrs by turbidimetric based microdilution method; assay type: functional
Procedure, shortened: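 S. aureus grown 18 h at 37 °C in MH broth, diluted 50-fold and regrown to OD600 0.8–1.0, then diluted ten-fold serially to about 1 × 10^4 CFU/mL. Compounds two-fold serially diluted, 64 to 0.0625 µg/mL. MIC read by visual turbidity after 24 h at 37 °C.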

Stability [4] | SMILES | IC50 (K562 [5]) | further results
Stable | C=C1/C=C/C(=O)N[C@H](C)C(=O)N[C@@H](C(C)C)C(=O)O[C@@H]([C@H](C)CCCCCC)[C@H](CCOCc2ccc(OC)cc2)C(=O)N1 | 2.49 µM | 
Stable | CCCCCC[C@@H](C)[C@@H]1OC(=O)[C@H](C(C)C)NC(=O)[C@@H](C)NC(=O)/C=C/[C@H](CO)NC(=O)[C@H]1CCOCc1ccc(OC)cc1 | 21.4 µM | 
Stable | C=C1/C=C/C(=O)N[C@@H](C)C(=O)N[C@H](C(C)C)C(=O)O[C@@H]([C@H](C)CCCCCC)[C@H](CCOCc2ccc(OC)cc2)C(=O)N1 | 4.6 µM | IC50 (MCF7 [1]): 10.1 µM; IC50 (MCF7 [2]): 7.98 µM; Ratio IC50 (MCF7 [3]): 0.79
Stable | C=C1/C=C/C(=O)N[C@H](C)C(=O)N[C@@H](C(C)C)C(=O)O[C@@H]([C@H](C)CCCCCC)[C@H](CCOC(=O)[C@H](Cc2ccccc2)NC(=O)OC(C)(C)C)C(=O)N1 | 5.95 µM | 
Stable | C=C1/C=C/C(=O)N[C@@H](C)C(=O)N[C@H](C(C)C)C(=O)O[C@H]([C@H](C)CCCCCC)[C@@H](CCO[Si](c2ccccc2)(c2ccccc2)C(C)(C)C)C(=O)N1 | 1.78 µM | IC50 (MCF7 [1]): 2.98 µM; IC50 (MCF7 [2]): 2.69 µM; Ratio IC50 (K562 [12]): 3; Ratio IC50 (MCF7 [3]): 0.9
Stable | C=C1/C=C/C(=O)N[C@H](C)C(=O)N[C@@H](C(C)C)C(=O)O[C@@H]([C@H](C)CCCCCC)[C@H](CCOC(=O)OC(C)(C)C)C(=O)N1 | 5.43 µM | 
Stable | C=C1/C=C/C(=O)N[C@@H](C)C(=O)N[C@H](C(C)C)C(=O)OC([C@@H](C)CCC)[C@@H](CCOCc2ccc(OC)cc2)C(=O)N1 (single isomer, unassigned) | 13.7 µM | 
Stable | C#CCCCC(=O)OCC[C@@H]1C(=O)NC(=C)/C=C/C(=O)N[C@H](C)C(=O)N[C@@H](C(C)C)C(=O)O[C@H]1[C@H](C)CCCCCC | 8 µM | 

Continued, compound first:

SMILES | Stability [4] | IC50 (K562 [5]) | further results
C=C1/C=C/C(=O)N[C@@H](C)C(=O)N[C@H](C(C)C)C(=O)O[C@@H]([C@H](C)CCCCCC)[C@H](CCO[Si](c2ccccc2)(c2ccccc2)C(C)(C)C)C(=O)N1 | Stable | 0.88 µM | IC50 (MCF7 [1]): 3.75 µM; IC50 (MCF7 [2]): 2.93 µM; Ratio IC50 (MCF7 [3]): 0.78
Cc1ccc(NC(=O)c2ccc(CN3CCN(C)CC3)cc2)cc1Nc1nccc(-c2cccnc2)n1 [IMATINIB] |  |  | mortality at 20 ug/ml [6]: 0%; mortality at 100 ug/ml [7]: 100%; mortality at 50 ug/ml [8]: 0%; mortality at 0.8 ug/ml [9]: 0%; mortality at 4 ug/ml [10]: 0%; growth inhibition (GI) (K562 [11]): 71%
C=C1/C=C/C(=O)N[C@H](C)C(=O)N[C@@H](C(C)C)C(=O)O[C@@H]([C@H](C)CCCCCC)[C@H](CCOC(=O)CCCCCCCCCCCCCCCCC)C(=O)N1 | Stable | > 50 µM | 
C=C1/C=C/C(=O)N[C@H](C)C(=O)N[C@@H](C(C)C)C(=O)O[C@@H]([C@H](C)CCCCCC)[C@H](CCOC(=O)C23CC4CC(CC(C4)C2)C3)C(=O)N1 | Stable | 7.72 µM | 
C#CCCCCCCCCC(=O)OCC[C@@H]1C(=O)NC(=C)/C=C/C(=O)N[C@H](C)C(=O)N[C@@H](C(C)C)C(=O)O[C@H]1[C@H](C)CCCCCC | Stable | 4.41 µM | Activity (K562 [13]): Active; MIC (Staphylococcus aureus): > 64 µg/mL
C=C1/C=C/C(=O)N(C)CC(=O)N[C@@H]([C@H](O)C(N)=O)C(=O)O[C@@H]([C@H](C)CCCCCCCCCCCC(C)C)[C@H](C)C(=O)N1 |  |  | IC50 (MCF7 [1]): 0.3 µM; IC50 (MCF7 [2]): 0.08 µM; Ratio IC50 (MCF7 [3]): 0.27
